pEC50, pKi: −log10 of the molar value. Calls of active or inactive are those of the source. The rule behind the calls is not given here.
Tests used:
[1] = tested on: Daudi; assay: Antiproliferative activity against human Daudi cells assessed as inhibition of cell viability measured for 6 to 7 days by cell titer glo assay; format: functional, cell-based
Procedure, shortened: (§1)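 Tumor lines plated in recommended growth media, overnight at 37°C, 5% CO2, then given serial dilutions; a T=0 plate read with CellTiter-Glo at dosing. After 6–7 d of exposure, viability read by CellTiter-Glo luminescence. No-cell wells subtracted, data expressed as % of DMSO control.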

[2] = tested on: A549; assay: Effect on cell cycle distribution in human A549 cells assessed as increase in sub-2N DNA content at 2 to 5000 nM incubated for 24 to 72 hrs by flow cytometry based analysis; format: functional; details: dose 2-5000 nM, time 24-72 hrs
[3] = tested on: MV-4-11 (human); assay: Antitumor activity in human MV-4-11 cells xenografted in NOD-SCID mouse assessed as median survival time at 20 mg/kg, ip administered once daily for 5 consecutive days with 2 days off scheduled for 3 cycles measured upto 120 days; details: time <= 120 day
[4] = Antiproliferative activity against human OCI-M1 cells assessed as inhibition of cell viability measured for 6 to 7 days by cell titer glo assay; format: functional, cell-based
Procedure, shortened: (§2)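 Cells seeded in recommended growth medium, held overnight at 37°C in 5% CO2, then exposed to serial dilutions of inhibitor for 6–7 d. A time-zero plate was read with CellTiter-Glo at dosing. Luminescent viability read at the end. No-cell wells subtracted as background, data expressed as percent of DMSO control.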

[5] = tested on: RPMI-6666; assay: Antiproliferative activity against human RPMI-6666 cells assessed as inhibition of cell viability measured for 6 to 7 days by cell titer glo assay; format: functional, cell-based; procedure, shortened: as §2
[6] = tested on: JM1; assay: Antiproliferative activity against human JM1 cells assessed as inhibition of cell viability measured for 6 to 7 days by cell titer glo assay; format: functional, cell-based
Procedure, shortened: (§3)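 Cells seeded in recommended growth medium, incubated overnight at 37°C in 5% CO2, then exposed to serial dilutions of inhibitor for 6–7 d. A parallel plate was read with CellTiter-Glo at compound addition as a T=0 value. The luminescent viability readout had no-cell background subtracted and was expressed as % of DMSO control.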

[7] = Antiproliferative activity against human MJ cells assessed as inhibition of cell viability measured for 6 to 7 days by cell titer glo assay; format: functional, cell-based; procedure, shortened: as §3
[8] = tested on: SW48; assay: Antiproliferative activity against human SW48 cells assessed as inhibition of cell viability measured for 6 to 7 days by cell titer glo assay; format: functional, cell-based; procedure, shortened: as §2
[9] = tested on: ML-2; assay: Antiproliferative activity against human ML-2 cells assessed as inhibition of cell viability measured for 6 to 7 days by cell titer glo assay; format: functional, cell-based; procedure, shortened: as §3
[10] = Antiproliferative activity against human RCH-ACV cells assessed as inhibition of cell viability measured for 6 to 7 days by cell titer glo assay; format: functional, cell-based; procedure, shortened: as §2
[11] = Antiproliferative activity against human CML-T1 cells assessed as inhibition of cell viability measured for 6 to 7 days by cell titer glo assay; format: functional, cell-based; procedure, shortened: as §1
[12] = tested on: SW-620; assay: Antitumor activity in human SW620 cells xenografted in SCID mouse assessed as reduction in tumor growth at 25 to 100 mg/kg, ip administered once daily for 5 consecutive days with 2 days off scheduled for 3 cycles measured upto 60 days; format: functional, organism-based; details: dose 25-100 mg/kg, time 60.0 day
[13] = tested on: MOLT-4; assay: Antiproliferative activity against human MOLT-4 cells assessed as inhibition of cell viability measured for 6 to 7 days by cell titer glo assay; format: functional, cell-based; procedure, shortened: as §3
[14] = tested on: P3HR-1; assay: Antiproliferative activity against human P3HR-1 cells assessed as inhibition of cell viability measured for 6 to 7 days by cell titer glo assay; format: functional, cell-based; procedure, shortened: as §2
[15] = tested on: MC116; assay: Antiproliferative activity against human MC116 cells assessed as inhibition of cell viability measured for 6 to 7 days by cell titer glo assay; format: functional, cell-based; procedure, shortened: as §3
[16] = tested on: NCI-H460; assay: Antiproliferative activity against human NCI-H460 cells assessed as inhibition of cell viability measured for 6 to 7 days by cell titer glo assay; format: functional, cell-based; procedure, shortened: as §2
[17] = tested on: A549; assay: Antitumor activity in human A549 cells xenografted in nude mouse assessed as reduction in tumor growth at 25 to 100 mg/kg, ip administered once daily for 5 consecutive days with 2 days off scheduled for 3 cycles measured upto 60 days; details: dose 25-100 mg/kg, time <= 60.0 day
[18] = tested on: COLO 201; assay: Antiproliferative activity against human COLO201 cells assessed as inhibition of cell viability measured for 6 to 7 days by cell titer glo assay; format: functional, cell-based; procedure, shortened: as §1
[19] = tested on: JVM-3; assay: Antiproliferative activity against human JVM-3 cells assessed as inhibition of cell viability measured for 6 to 7 days by cell titer glo assay; format: functional, cell-based; procedure, shortened: as §3
[20] = tested on: BV-173; assay: Antiproliferative activity against human BV-173 cells assessed as inhibition of cell viability measured for 6 to 7 days by cell titer glo assay; format: functional, cell-based; procedure, shortened: as §1
[21] = tested on: RKO; assay: Antiproliferative activity against human RKO cells assessed as inhibition of cell viability measured for 6 to 7 days by cell titer glo assay; format: functional, cell-based; procedure, shortened: as §2
[22] = Antiproliferative activity against human EB1 cells assessed as inhibition of cell viability measured for 6 to 7 days by cell titer glo assay; format: functional, cell-based; procedure, shortened: as §1
[23] = tested on: SW1417; assay: Antiproliferative activity against human SW1417 cells assessed as inhibition of cell viability measured for 6 to 7 days by cell titer glo assay; format: functional, cell-based; procedure, shortened: as §2
[24] = target: Aurora kinase B/Inner centromere protein (Homo sapiens, UniProt Q96GD4); assay: Binding affinity to AurB/INCENP (unknown origin) assessed as inhibition constant; format: protein-complex assay
[25] = Antiproliferative activity against human 1A2 cells assessed as inhibition of cell viability measured for 6 to 7 days by cell titer glo assay; format: functional, cell-based; procedure, shortened: as §1
[26] = Antiproliferative activity against human Hs 445 cells assessed as inhibition of cell viability measured for 6 to 7 days by cell titer glo assay; format: functional, cell-based; procedure, shortened: as §3
[27] = tested on: HEC-1B cell line; assay: Antiproliferative activity against human HEC-1B cell line assessed as inhibition of cell viability measured for 6 to 7 days by cell titer glo assay; format: functional, cell-based; procedure, shortened: as §1
[28] = tested on: NCI-H460; assay: Antitumor activity in human NCI-H460 cells xenografted in nude mouse assessed as reduction in tumor growth at 25 to 100 mg/kg, ip administered once daily for 5 consecutive days with 2 days off scheduled for 3 cycles measured upto 60 days; details: dose 25-100 mg/kg, time 60.0 day
[29] = Antiproliferative activity against human TO 175.T cells assessed as inhibition of cell viability measured for 6 to 7 days by cell titer glo assay; format: functional, cell-based; procedure, shortened: as §2
[30] = Antiproliferative activity against human DND41 cells assessed as inhibition of cell viability measured for 6 to 7 days by cell titer glo assay; format: functional, cell-based; procedure, shortened: as §1
[31] = tested on: U2OS; assay: Antiproliferative activity against human U2OS cells assessed as inhibition of cell viability measured for 6 to 7 days by cell titer glo assay; format: functional, cell-based
[32] = Antiproliferative activity against human CRO-AP5 cells assessed as inhibition of cell viability measured for 6 to 7 days by cell titer glo assay; format: functional, cell-based; procedure, shortened: as §1
[33] = tested on: COLO 320DM; assay: Antiproliferative activity against human COLO 320DM cells assessed as inhibition of cell viability measured for 6 to 7 days by cell titer glo assay; format: functional, cell-based; procedure, shortened: as §1
[34] = tested on: SEM cells; assay: Antiproliferative activity against human SEM cells assessed as inhibition of cell viability measured for 6 to 7 days by cell titer glo assay; format: functional, cell-based; procedure, shortened: as §2
[35] = Antiproliferative activity against human SKO-007 cells assessed as inhibition of cell viability measured for 6 to 7 days by cell titer glo assay; format: functional, cell-based; procedure, shortened: as §2

Aurora kinase B/Inner centromere protein, sequence (Q96GD4 whole entry): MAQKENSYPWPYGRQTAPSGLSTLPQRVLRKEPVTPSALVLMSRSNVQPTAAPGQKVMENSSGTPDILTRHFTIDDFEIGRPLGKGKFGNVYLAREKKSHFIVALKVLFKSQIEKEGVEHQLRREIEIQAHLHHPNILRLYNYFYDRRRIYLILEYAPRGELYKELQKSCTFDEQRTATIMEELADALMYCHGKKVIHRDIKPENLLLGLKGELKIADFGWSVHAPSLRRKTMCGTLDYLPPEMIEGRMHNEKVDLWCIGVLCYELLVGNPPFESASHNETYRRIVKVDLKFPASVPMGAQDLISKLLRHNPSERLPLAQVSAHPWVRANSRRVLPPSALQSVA
Aurora kinase B/Inner centromere protein, sequence (Q9NQS7 whole entry, further chain): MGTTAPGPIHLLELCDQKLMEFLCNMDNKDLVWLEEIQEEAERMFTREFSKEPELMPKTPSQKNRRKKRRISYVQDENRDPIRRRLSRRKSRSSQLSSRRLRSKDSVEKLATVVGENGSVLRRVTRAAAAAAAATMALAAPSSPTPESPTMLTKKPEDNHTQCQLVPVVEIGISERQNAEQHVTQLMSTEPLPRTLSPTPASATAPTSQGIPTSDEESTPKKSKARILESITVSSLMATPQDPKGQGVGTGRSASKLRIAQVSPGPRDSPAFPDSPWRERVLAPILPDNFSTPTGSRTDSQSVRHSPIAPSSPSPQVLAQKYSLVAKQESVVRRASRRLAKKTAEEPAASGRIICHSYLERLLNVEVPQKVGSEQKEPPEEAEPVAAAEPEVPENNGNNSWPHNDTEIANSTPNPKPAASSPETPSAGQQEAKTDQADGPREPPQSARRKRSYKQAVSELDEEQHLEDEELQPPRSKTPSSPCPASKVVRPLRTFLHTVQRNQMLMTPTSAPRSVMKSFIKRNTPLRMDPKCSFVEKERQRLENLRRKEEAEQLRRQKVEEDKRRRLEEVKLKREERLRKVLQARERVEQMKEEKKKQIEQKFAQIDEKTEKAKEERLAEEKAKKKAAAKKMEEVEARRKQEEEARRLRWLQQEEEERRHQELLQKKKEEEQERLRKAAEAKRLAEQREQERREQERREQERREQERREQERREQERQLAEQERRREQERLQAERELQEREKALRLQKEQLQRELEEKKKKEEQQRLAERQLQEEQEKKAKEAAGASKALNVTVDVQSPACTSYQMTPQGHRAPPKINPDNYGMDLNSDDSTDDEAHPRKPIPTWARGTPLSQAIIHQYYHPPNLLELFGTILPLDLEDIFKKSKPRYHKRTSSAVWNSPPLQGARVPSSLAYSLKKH

CCn1cc(-c2ccnc3[nH]c(-c4cccc(CN(C)C)c4)cc23)c(-c2ccc(NC(=O)N(C)C)cc2)n1 [GSK-1070916]
pEC50 [1]: 8.30 | Activity [2]: Active | MST [3]: 103 days | pEC50 [4]: 7.70 | pEC50 [5]: 8.00 | pEC50 [6]: 8.15 | pEC50 [7]: 8.15 | pEC50 [8]: 8.70 | pEC50 [9]: 8.30 | pEC50 [10]: 8.40 | pEC50 [11]: 8.52 | Activity [12]: inactive | pEC50 [13]: 8.52 | pEC50 [14]: 8.10 | pEC50 [15]: 8.10 | pEC50 [16]: 7.85 | Activity [17]: Active | pEC50 [18]: 8.70 | pEC50 [19]: 8.70 | pEC50 [20]: 8.30 | pEC50 [21]: 8.15 | pEC50 [22]: 8.15 | pEC50 [23]: 7.72 | pKi [24]: 9.41 | pEC50 [25]: 8.05 | pEC50 [26]: 8.30 | pEC50 [27]: 8.40 | Activity [28]: inactive | pEC50 [29]: 7.27 | pEC50 [30]: 6.10 | pEC50 [31]: 7.47 | pEC50 [32]: 8.52 | pEC50 [33]: 7.02 | pEC50 [34]: 8.52 | pEC50 [35]: 6.45

From ChEMBL document CHEMBL5705886, “GSK1070916, a potent Aurora B/C kinase inhibitor with broad antitumor activity in tissue culture cells and human tumor xenograft models” (Mol Cancer Ther, 2009)
